Laboratory results published in ChEMBL document CHEMBL3352816, “Synthesis and antiproliferative activity of imidazo[2,1-b][1,3,4]thiadiazole derivatives” (Bioorg Med Chem Lett, 2014).
Activity calls are given as the source filed them. No cut-off for these calls is given here.

Key:
REH [1] = assay: Induction of apoptosis in human REH cells assessed as induction of ROS production at 10 uM after 10 mins by flow cytometric analysis (reference value: 0.33 %); type: functional
REH [2] = assay: Induction of apoptosis in human REH cells assessed as induction of ROS production at 1 uM after 15 mins by flow cytometric analysis (reference value: 0.09 %); type: functional
REH [3] = assay: Induction of apoptosis in human REH cells assessed as induction of ROS production at 500 nM after 10 mins by flow cytometric analysis (reference value: 0.33 %); type: functional
[4] = Cell cycle arrest in human NALM6 cells assessed as reduction of cells in G2/M phase after 48 hrs using propidium iodide by FACS analysis; type: functional, cell-based; details: NALM-6
Procedure, shortened: (§1)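 Reh and Nalm6 cells exposed 48 h to 0.1, 0.5, 1 and 5 µM, harvested, stained with propidium iodide and analysed by flow cytometry. Gated fractions were sub G1, G1, S and G2. DMSO-treated cells served as vehicle control. Three independent experiments for Reh and two for Nalm6.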

REH [5] = assay: Induction of apoptosis in human REH cells assessed as loss of mitochondrial membrane potential at 1 uM after 48 hrs using Jc-1 staining by flow cytometric analysis; type: functional, cell-based
Procedure, shortened: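 Mitochondrial membrane potential in Reh cells after 48 h at 0.1, 0.5, 1 and 5 µM. Cells stained with JC-1 and analysed by flow cytometry as the ratio of red (aggregate) to green (monomer) fluorescent cells. 2,4-DNP-treated cells served as positive control.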

K562 = assay: Cytotoxicity against human K562 cells assessed as reduction in cell viability after 24 to 72 hrs by trypan blue exclusion assay; type: functional, cell-based
Procedure, shortened: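 Reh, K562 and Nalm6 leukemic cells were treated with 10, 50, 100 and 250 µM or with 0.1, 0.5, 1, 5 and 10 µM (compounds dissolved in DMSO). Viability was scored by trypan blue after 24, 48 and 72 h. DMSO-treated cells served as vehicle control.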

[6] = Growth inhibition of human Melanoma cells; type: functional; details: Melanoma cell
[7] = Growth inhibition of human Breast cancer cells; type: functional; details: Cancer cell lines
REH [8] = assay: Cytotoxicity against human REH cells assessed as reduction in cell viability at 5 to 10 uM after 48 to 72 hrs by MTT assay; type: functional, cell-based
Procedure, shortened: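 MTT viability read-out in leukemic cells treated with 10, 50, 100 and 250 µM or with 0.1, 0.5, 1, 5 and 10 µM. Cells harvested after 48 and 72 h. Compounds dissolved in DMSO.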

[9] = Cell cycle arrest in human NALM6 cells assessed as reduction of cells in S phase after 48 hrs using propidium iodide by FACS analysis; type: functional, cell-based; details: NALM-6; procedure, shortened: as §1
REH [10] = assay: Cell cycle arrest in human REH cells assessed as accumulation at subG1 phase after 48 hrs using propidium iodide by FACS analysis; type: functional, cell-based; procedure, shortened: as §1
REH [11] = assay: Induction of apoptosis in human REH cells assessed as change in caspase 9 expression at 1 uM after 48 hrs by Western blot analysis; type: functional, cell-based
Procedure, shortened: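 Reh cell lysates were prepared after 48 h treatment at 500 nM and 1 µM, with DMSO-treated cells as control. Western blotting used primary antibodies against KU70, PARP1, caspase 3, BID, caspase 9, FAS and caspase 8, with tubulin also probed.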

## O=Cc1c(-c2ccc(Br)cc2)nc2sc(Cc3ccccc3)nn12
REH [1]
  Activity: 0.41%
REH [2]
  Activity: 0.09%
REH [3]
  Activity: 0.86%
[4]
  Activity: Dose-dependent effect
REH [5]
  Activity: Dose-dependent effect
K562
  Activity: Dose-dependent effect
[6]
  GI50: 3.2 µM
  LC50: 81.3 µM
  TGI: 19.5 µM
[7]
  GI50: 3.5 µM
  TGI: 28.2 µM
REH [8]
  Activity: Active
[9]
  Activity: Dose-dependent effect
REH [10]
  Activity: Dose-dependent effect
REH [11]
  Activity: inactive
